In ChEMBL document CHEMBL1154352, “Toll-like receptor 7 selective synthetic oligoribonucleotide agonists: synthesis and structure-activity relationship studies” (J Med Chem, 2009):
Activity calls are given as the source filed them. The rule behind the calls is not given here.

Tests used:
PBMC [1] = test: Immunomodulatory activity in human PBMC assessed as induction of IFN-alpha at 100 ug/ml after 24 hrs
PBMC [2] = test: Immunomodulatory activity in human PBMC assessed as induction of IFNalpha at 50 ug/ml after 24 hrs; format: functional, cell-based
In short: (§1)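 Human PBMCs plated at 5 × 10^6 cells/mL; compounds dissolved in PBS added at various concentrations, 37 °C for 24 h. Supernatant cytokines/chemokines quantified with human Luminex multiplex kit.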

Homo sapiens [3] = species: Homo sapiens; test: Immunostimulatory activity in human mDC assessed as induction of IL6 at 100 ug/ml after 24 hrs; format: functional
In short: (§2)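 Human mDCs isolated from PBMCs by CD19+ B-cell depletion then BDCA1 positive selection; plated at 1 × 10^6 cells/mL, compounds in PBS, 37 °C for 24 h; supernatant cytokines by human Luminex multiplex. Representative of four independent experiments.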

Homo sapiens [4] = species: Homo sapiens; test: Immunostimulatory activity in human mDC assessed as induction of IL12 at 100 ug/ml after 24 hrs; format: functional
In short: as §2

PBMC [5] = test: Immunomodulatory activity in human PBMC assessed as induction of IP10 at 50 ug/ml after 24 hrs; format: functional, cell-based
In short: as §1

PBMC [6] = test: Immunomodulatory activity in human PBMC assessed as induction of MIP1beta at 50 ug/ml after 24 hrs; format: functional, cell-based
In short: as §1

Homo sapiens [7] = species: Homo sapiens; test: Ratio of human TLR7 activity to human TLR8 activity
In short: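 TLR7/TLR8 ratio computed from fold NF-κB (SEAP reporter) activation in HEK293 cells stably expressing human TLR7 versus TLR8, compounds at 50 μg/mL, 18 h exposure; representative of three independent experiments.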

PBMC [8] = test: Immunomodulatory activity in human PBMC assessed as induction of MIP1alpha at 50 ug/ml after 24 hrs; format: functional, cell-based
In short: as §1

PBMC [9] = test: Immunomodulatory activity in human PBMC assessed as induction of IL6 at 50 ug/ml after 24 hrs; format: functional, cell-based
In short: as §1

[10] = Metabolic stability in human serum assessed as full length product remaining after 10 mins by HPLC; format: ADME, cell-free; settings: read-out: Stability
In short: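 About 0.5 A260 units compound in 1% human serum in PBS, 37 °C; aliquot taken at 10 min, analysed by anion-exchange HPLC for percent intact full-length product.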

PBMC [11] = test: Immunomodulatory activity in human PBMC assessed as induction of IL12 at 50 ug/ml after 24 hrs; format: functional, cell-based
In short: as §1

Homo sapiens [12] = species: Homo sapiens; test: Immunostimulatory activity in human mDC assessed as induction of TNFalpha at 100 ug/ml after 24 hrs; format: functional
In short: as §2

PBMC [13] = test: Immunomodulatory activity in human PBMC assessed as induction of IL1-beta at 50 ug/ml after 24 hrs; format: functional, cell-based
In short: as §1

Homo sapiens [14] = species: Homo sapiens; test: Immunostimulatory activity in human mDC assessed as induction of IFNalpha at 100 ug/ml after 24 hrs; format: functional
In short: as §2

PBMC [15] = test: Immunomodulatory activity in human PBMC assessed as induction of TNFalpha at 50 ug/ml after 24 hrs; format: functional, cell-based
In short: as §1

[16] = target: T1, Toll-like receptor 8 (Homo sapiens) (UniProt Q9NR97); test: Activation of human TLR8 expressed in HEK293XL assessed as fold induction of NF-kappaB activity at 50 ug/ml after 18 hrs by reporter gene assay relative to control
T1 sequence (whole entry): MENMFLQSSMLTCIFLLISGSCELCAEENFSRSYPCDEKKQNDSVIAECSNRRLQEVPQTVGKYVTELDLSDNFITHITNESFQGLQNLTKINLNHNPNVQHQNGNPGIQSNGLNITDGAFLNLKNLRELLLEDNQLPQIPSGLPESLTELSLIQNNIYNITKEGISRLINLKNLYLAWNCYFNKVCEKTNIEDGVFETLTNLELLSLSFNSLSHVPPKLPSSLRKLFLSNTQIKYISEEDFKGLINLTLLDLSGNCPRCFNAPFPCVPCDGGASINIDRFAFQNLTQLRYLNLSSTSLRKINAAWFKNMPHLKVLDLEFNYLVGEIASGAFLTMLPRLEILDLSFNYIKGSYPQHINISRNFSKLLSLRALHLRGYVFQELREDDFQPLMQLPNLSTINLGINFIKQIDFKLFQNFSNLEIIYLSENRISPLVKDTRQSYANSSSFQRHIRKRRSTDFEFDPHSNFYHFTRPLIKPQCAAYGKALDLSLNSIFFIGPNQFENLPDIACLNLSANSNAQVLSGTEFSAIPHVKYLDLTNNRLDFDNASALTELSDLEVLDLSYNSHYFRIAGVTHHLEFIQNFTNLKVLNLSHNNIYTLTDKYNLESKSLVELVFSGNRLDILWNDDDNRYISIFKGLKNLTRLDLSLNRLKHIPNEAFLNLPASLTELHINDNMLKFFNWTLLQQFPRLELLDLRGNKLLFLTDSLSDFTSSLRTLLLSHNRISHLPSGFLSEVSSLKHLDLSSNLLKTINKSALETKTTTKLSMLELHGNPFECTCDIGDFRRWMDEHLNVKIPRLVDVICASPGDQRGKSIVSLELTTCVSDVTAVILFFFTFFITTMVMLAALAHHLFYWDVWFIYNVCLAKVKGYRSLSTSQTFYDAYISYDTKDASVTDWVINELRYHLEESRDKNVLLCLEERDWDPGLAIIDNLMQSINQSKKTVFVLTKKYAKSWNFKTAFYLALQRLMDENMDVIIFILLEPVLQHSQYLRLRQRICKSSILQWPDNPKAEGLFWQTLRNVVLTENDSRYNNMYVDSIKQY
In short: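 HEK293 cells stably expressing human TLR7 or TLR8, transiently transfected with SEAP reporter plasmid; medium replaced, SIMRA compounds added, 18 h incubation. Supernatant SEAP measured by QuantiBlue; expressed as fold increase in NF-κB activity over PBS control. Tabulated data at 50 μg/mL, representative of three independent experiments.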

Homo sapiens [17] = species: Homo sapiens; test: Immunostimulatory activity in human pDC assessed as induction of IL6 at 100 ug/ml after 24 hrs; format: functional
In short: (§3)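 Human pDCs plated at 1 × 10^6 cells/mL; compounds in PBS added, 37 °C for 24 h; supernatant cytokines/chemokines by human Luminex multiplex kit.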

PBMC [18] = test: Immunomodulatory activity in human PBMC assessed as induction of MCP1 at 50 ug/ml after 24 hrs; format: functional, cell-based
In short: as §1

[19] = target: Toll-like receptor 3 (Homo sapiens) (UniProt O15455); test: Activation of human TLR3 expressed in HEK293 assessed as induction of NF-kappaB activity reporter gene assay; format: cell-based
Toll-like receptor 3 (Homo sapiens), sequence (O15455 whole entry): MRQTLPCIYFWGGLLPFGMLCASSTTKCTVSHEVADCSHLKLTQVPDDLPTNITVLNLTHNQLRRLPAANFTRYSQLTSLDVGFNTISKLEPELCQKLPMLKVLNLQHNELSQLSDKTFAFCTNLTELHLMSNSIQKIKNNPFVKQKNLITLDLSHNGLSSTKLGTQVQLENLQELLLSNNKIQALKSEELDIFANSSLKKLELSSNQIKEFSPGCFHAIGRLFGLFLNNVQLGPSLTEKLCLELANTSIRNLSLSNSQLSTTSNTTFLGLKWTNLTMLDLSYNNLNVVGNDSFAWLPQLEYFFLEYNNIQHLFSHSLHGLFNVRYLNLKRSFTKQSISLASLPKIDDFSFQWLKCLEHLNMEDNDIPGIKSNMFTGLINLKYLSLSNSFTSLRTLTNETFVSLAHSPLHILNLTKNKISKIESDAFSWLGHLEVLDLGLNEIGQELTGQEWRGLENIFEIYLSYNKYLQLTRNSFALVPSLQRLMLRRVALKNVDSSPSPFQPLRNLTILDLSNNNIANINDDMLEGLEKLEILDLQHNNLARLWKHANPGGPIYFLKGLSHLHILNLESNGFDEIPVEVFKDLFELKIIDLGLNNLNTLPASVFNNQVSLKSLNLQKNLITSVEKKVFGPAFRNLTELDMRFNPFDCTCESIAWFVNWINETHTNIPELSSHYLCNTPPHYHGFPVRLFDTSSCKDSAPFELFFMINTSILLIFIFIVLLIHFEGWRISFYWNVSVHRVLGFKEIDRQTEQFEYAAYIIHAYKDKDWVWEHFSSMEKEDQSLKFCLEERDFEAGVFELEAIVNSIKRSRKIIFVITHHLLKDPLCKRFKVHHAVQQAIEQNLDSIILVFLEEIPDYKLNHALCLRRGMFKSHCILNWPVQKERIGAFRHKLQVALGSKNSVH

Homo sapiens [20] = species: Homo sapiens; test: Immunostimulatory activity in human mDC assessed as induction of IP10 at 100 ug/ml after 24 hrs; format: functional
In short: as §2

Homo sapiens [21] = species: Homo sapiens; test: Immunostimulatory activity in human pDC assessed as induction of IFNalpha at 100 ug/ml after 24 hrs; format: functional
In short: as §3

Nc1ccn([C@@H]2O[C@H](COP(=O)(S)O[C@H]3[C@@H](O)[C@H](n4cnc5c(=O)[nH]c(N)nc54)O[C@@H]3COP(=O)(S)O[C@H]3[C@@H](O)[C@H](n4ccc(=O)[nH]c4=O)O[C@@H]3COP(=O)(S)OCCCO)[C@@H](OP(=O)(S)OC[C@H]3O[C@@H](n4ccc(=O)[nH]c4=O)[C@H](O)[C@@H]3OP(=O)(S)OC[C@H]3O[C@@H](n4cnc5c(=O)[nH]c(N)nc54)[C@H](O)[C@@H]3OP(=O)(S)OC[C@H]3O[C@@H](n4ccc(N)nc4=O)[C@H](O)[C@@H]3OP(=O)(S)OC[C@H]3O[C@@H](n4ccc(=O)[nH]c4=O)[C@H](O)[C@@H]3OP(=O)(S)OC[C@H]3O[C@@H](n4ccc(=O)[nH]c4=O)[C@H](O)[C@@H]3OP(=O)(S)OC[C@H]3O[C@@H](n4cnc5c(=O)[nH]c(N)nc54)[C@H](O)[C@@H]3OP(=O)(S)OC[C@H]3O[C@@H](n4ccc(=O)[nH]c4=O)[C@H](O)[C@@H]3OP(=O)(S)OC[C@H]3O[C@@H](n4cnc5c(=O)[nH]c(N)nc54)[C@H](O)[C@@H]3OP(=O)(S)OCC(O)COP(=O)(S)O[C@H]3[C@@H](O)[C@H](n4cnc5c(=O)[nH]c(N)nc54)O[C@@H]3COP(=O)(S)O[C@H]3[C@@H](O)[C@H](n4ccc(=O)[nH]c4=O)O[C@@H]3COP(=O)(S)O[C@H]3[C@@H](O)[C@H](n4cnc5c(=O)[nH]c(N)nc54)O[C@@H]3COP(=O)(S)O[C@H]3[C@@H](O)[C@H](n4ccc(=O)[nH]c4=O)O[C@@H]3COP(=O)(S)O[C@H]3[C@@H](O)[C@H](n4ccc(=O)[nH]c4=O)O[C@@H]3COP(=O)(S)O[C@H]3[C@@H](O)[C@H](n4ccc(N)nc4=O)O[C@@H]3COP(=O)(S)O[C@H]3[C@@H](O)[C@H](n4cnc5c(=O)[nH]c(N)nc54)O[C@@H]3COP(=O)(S)O[C@H]3[C@@H](O)[C@H](n4ccc(=O)[nH]c4=O)O[C@@H]3COP(=O)(S)O[C@H]3[C@@H](O)[C@H](n4ccc(N)nc4=O)O[C@@H]3COP(=O)(S)O[C@H]3[C@@H](O)[C@H](n4cnc5c(=O)[nH]c(N)nc54)O[C@@H]3COP(=O)(S)O[C@H]3[C@@H](O)[C@H](n4ccc(=O)[nH]c4=O)O[C@@H]3COP(=O)(S)OCCCO)[C@H]2O)c(=O)n1 (stereo partly specified)
IFN-alpha (PBMC [1]): 81.6 pg/mL
Activity (PBMC [2]): 56 pg/mL
Activity (Homo sapiens [3]): Active
Activity (Homo sapiens [4]): Active
Activity (PBMC [5]): 24 pg/mL
Activity (PBMC [6]): 5730 pg/mL
Ratio (Homo sapiens [7]): 0.1
Activity (PBMC [8]): 4760 pg/mL
Activity (PBMC [9]): 3980 pg/mL
remaining at 10 min [10]: 78%
Activity (PBMC [11]): 570 pg/mL
Activity (Homo sapiens [12]): Active
Activity (PBMC [13]): 568 pg/mL
Activity (Homo sapiens [14]): Active
Activity (PBMC [15]): 541 pg/mL
fold change (FC) [16]: 9.2
Activity (Homo sapiens [17]): Active
Activity (PBMC [18]): 46700 pg/mL
Activity [19]: inactive
Activity (Homo sapiens [20]): Active

Nc1ncnc2c1ncn2[C@@H]1O[C@H](CO)[C@@H](OP(=O)(S)OC[C@H]2O[C@@H](n3cnc4c(N)ncnc43)[C@H](O)[C@@H]2OP(=O)(S)OC[C@H]2O[C@@H](n3cnc4c(N)ncnc43)[C@H](O)[C@@H]2OP(=O)(S)OC[C@H]2O[C@@H](n3cnc4c(N)ncnc43)[C@H](O)[C@@H]2OP(=O)(S)OC[C@H]2O[C@@H](n3cnc4c(N)ncnc43)[C@H](O)[C@@H]2OP(=O)(S)OC[C@H]2O[C@@H](n3cnc4c(N)ncnc43)[C@H](O)[C@@H]2OP(=O)(S)OC[C@H]2O[C@@H](n3cnc4c(N)ncnc43)[C@H](O)[C@@H]2OP(=O)(S)OC[C@H]2O[C@@H](n3cnc4c(N)ncnc43)[C@H](O)[C@@H]2OP(=O)(S)OC[C@H]2O[C@@H](n3cnc4c(N)ncnc43)[C@H](O)[C@@H]2OP(=O)(S)OC[C@H]2O[C@@H](n3cnc4c(N)ncnc43)[C@H](O)[C@@H]2OP(=O)(S)OC[C@H]2O[C@@H](n3cnc4c(N)ncnc43)[C@H](O)[C@@H]2OP(=O)(S)OCC(O)COP(=O)(S)O[C@H]2[C@@H](O)[C@H](n3cnc4c(N)ncnc43)O[C@@H]2COP(=O)(S)O[C@H]2[C@@H](O)[C@H](n3cnc4c(N)ncnc43)O[C@@H]2COP(=O)(S)O[C@H]2[C@@H](O)[C@H](n3cnc4c(N)ncnc43)O[C@@H]2COP(=O)(S)O[C@H]2[C@@H](O)[C@H](n3cnc4c(N)ncnc43)O[C@@H]2COP(=O)(S)O[C@H]2[C@@H](O)[C@H](n3cnc4c(N)ncnc43)O[C@@H]2COP(=O)(S)O[C@H]2[C@@H](O)[C@H](n3cnc4c(N)ncnc43)O[C@@H]2COP(=O)(S)O[C@H]2[C@@H](O)[C@H](n3cnc4c(N)ncnc43)O[C@@H]2COP(=O)(S)O[C@H]2[C@@H](O)[C@H](n3cnc4c(N)ncnc43)O[C@@H]2COP(=O)(S)O[C@H]2[C@@H](O)[C@H](n3cnc4c(N)ncnc43)O[C@@H]2COP(=O)(S)O[C@H]2[C@@H](O)[C@H](n3cnc4c(N)ncnc43)O[C@@H]2COP(=O)(S)O[C@H]2[C@@H](O)[C@H](n3cnc4c(N)ncnc43)O[C@@H]2CO)[C@H]1O (stereo partly specified)
Activity (Homo sapiens [21]): inactive
IFN-alpha (PBMC [1]): 0 pg/mL
Activity (PBMC [2]): 12 pg/mL
Activity (Homo sapiens [3]): inactive
Activity (Homo sapiens [4]): inactive
Activity (PBMC [5]): 4 pg/mL
Activity (PBMC [6]): 83 pg/mL
Activity (Homo sapiens [7]): Active
Activity (PBMC [8]): 43 pg/mL
Activity (PBMC [9]): 12 pg/mL
remaining at 10 min [10]: 92%
Activity (PBMC [11]): 138 pg/mL
Activity (Homo sapiens [12]): inactive
Activity (PBMC [13]): 28 pg/mL
Activity (Homo sapiens [14]): inactive
Activity (PBMC [15]): 0 pg/mL
fold change (FC) [16]: 0.7
Activity (Homo sapiens [17]): inactive
Activity (PBMC [18]): 724 pg/mL
Activity [19]: inactive
Activity (Homo sapiens [20]): inactive
